STAT3 inh – STAT3 signaling inhibition; U3A cells, IL-6 STAT3-luciferase reporter, luminescence; host cell line lacks STAT1; inhibition, % at 5.5 µM; 0.89% of 190,000 active; AID 862;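 active means inhibition above the mean inhibition across all screened compounds plus 3 SD, cut at about 44% in these data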;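 further: 0% = DMSO only wells and 100% = 100 µM nifuroxazide control wells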
STAT3 activator – activators of IL-6 induced STAT3 signaling; U3A cells, IL-6 STAT3-luciferase reporter, luminescence; 100% = signal with IL-6 EC80 alone; activation (% of control), % at 5.6 µM; 0.91% of 190,000 active; AID 871;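 active means activation above the screen-wide mean of compound activation plus 3 SD, cut at about 130% in these data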;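 further: 0% = background luminescence of wells with medium and substrate only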
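Test system: human U3A cells carrying STAT3-luciferase construct; control set: IL-6-only wells as 100% reference; timing: compound pre-incubation 1 h before IL-6, then 6 h stimulation at 37 °C; also added: IL-6 stimulus at 33 ng/mL final; evaluation: % activation versus median of IL-6-stimulated wells; detection: reporter luminescence signal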
APP 5'UTR act – APP 5'UTR luciferase reporter activation. SH-SY5Y APP 5'UTR luciferase reporter, luminescence; zero percent = DMSO vehicle wells. 1% of 190,000 active. activation, % at 2 µM;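 active means activation above a set limit, based on mean plus 3 SD of controls, cut at about 140% in these data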
STAT1 activator – increases IFN-gamma driven STAT1 reporter signal; NIH 3T3 STAT1-luciferase reporter, luminescence; 100% = IFN-gamma alone, no compound; activation (% of control), % at 5.5 µM; 2.6% of 200,000 active; AID 932;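 active means activation above the screen-wide mean activation plus 3 SD, cut at about 130% in these data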;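 further: raw ratio to IFN-gamma control signal so 100% means no change and 0% no light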
NF-kB expr up – NF-kB expression increase, human neuronal cells; NF-kB reporter expression; active compounds read high; AID 1239; 1.6% of 190,000 active; fold change at 12.5 µM; in the data active means fold change above about 3.3
STAT1 blocker – STAT1 signaling inhibition; AID 920; inhibition, % at 5.5 µM; 0.35% of 200,000 active; NIH 3T3 STAT1-luciferase reporter, IFN-gamma, luminescence;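 active means inhibition above a set limit, the mean inhibition across all tested compounds plus 3 SD, cut at about 34% in these data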;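 further: 0% = IFN-gamma with DMSO and 100% = IFN-gamma with 300 µM nifuroxazide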
Numbers without * were called inactive. A selection: hits, their analogues and other compounds. The true share with any hit is near 4.9%.

CCCSc1nsc(NC(=O)CC)n1 was read as STAT3 inh 3, STAT3 activator 100, APP 5'UTR act 112, STAT1 activator 130*, NF-kB expr up 3.7* and STAT1 blocker -34.
Clc1ccccc1N=C1NN=C(c2cccs2)CS1 was read as STAT3 inh -11, STAT3 activator 111, APP 5'UTR act 183*, STAT1 activator 143*, NF-kB expr up 4.3* and STAT1 blocker -48.
For Cc1ccc2oc(-c3cccc(NC(=O)Cn4cnc5c(=O)n(C)c(=O)n(C)c54)c3)nc2c1 the results were STAT3 inh 4, STAT3 activator 97, APP 5'UTR act 94, STAT1 activator 113, NF-kB expr up 2.6 and STAT1 blocker -15.
`Cc1cccc(NC(=O)c2cnc3ccccn3c2=O)c1` gave STAT3 inh 32, STAT3 activator 74, APP 5'UTR act 113, STAT1 activator 117, NF-kB expr up 2.2 and STAT1 blocker -21.
Cc1cc(C)cc(NC(=O)CSc2nnc(-c3ccccc3C)o2)c1 was read as STAT3 inh 26, STAT3 activator 84, APP 5'UTR act 41, STAT1 activator 95, NF-kB expr up 4.2* and STAT1 blocker 5.
Screening O=[N+]([O-])c1cc(Br)c(OCc2nnc(-c3ccccc3)o2)c(Br)c1 returned STAT3 inh 4, STAT3 activator 103, APP 5'UTR act 20, STAT1 activator 103, NF-kB expr up 1 and STAT1 blocker -4.
Screening COc1ccc(-c2cc(C(=O)NCC(C)C)no2)cc1 returned STAT3 inh 6, STAT3 activator 94, APP 5'UTR act 26, STAT1 activator 133*, NF-kB expr up 5* and STAT1 blocker -36.
O=C(NNc1c2ccccc2nc2ccccc12)c1cccc(O)c1 was read as STAT3 inh 7, STAT3 activator 94, APP 5'UTR act 2, STAT1 activator 97, NF-kB expr up 0.3 and STAT1 blocker 3.
Screening CC1CCc2c(nc3sc4c(c3c2N)CCCC4)C1 (stereo not given) returned STAT3 inh -14, STAT3 activator 110, APP 5'UTR act 65, STAT1 activator 135*, NF-kB expr up 1.8 and STAT1 blocker -37.
O=C(O)c1cccc(NC(=S)N/N=C/c2ccccc2OCc2cccc(Br)c2)c1 was read as STAT3 inh 12, STAT3 activator 91, APP 5'UTR act 12, STAT1 activator 103, NF-kB expr up 1.2 and STAT1 blocker -2.
Screening O=[N+]([O-])c1ccccc1S(=O)(=O)N1CCN(Cc2ccsc2)CC1 returned STAT3 inh 5, STAT3 activator 100, APP 5'UTR act 14, STAT1 activator 93, NF-kB expr up 0.95 and STAT1 blocker 4.
CCc1nnc(NC(=O)CSc2n[nH]c(-c3ccccc3O)n2)s1 was read as STAT3 inh -2, STAT3 activator 104, APP 5'UTR act 44, STAT1 activator 105, NF-kB expr up 1.1 and STAT1 blocker -7.
For c1ccc(-c2noc(-c3cccnc3)n2)cc1 the results were STAT3 inh 3, STAT3 activator 97, APP 5'UTR act 80, STAT1 activator 150*, NF-kB expr up 3.4* and STAT1 blocker -58.
Screening Cc1ccc(N=Nc2c(N)nn3c(C)cc(C)nc23)cc1 returned STAT3 inh 14, STAT3 activator 89, APP 5'UTR act 0, STAT1 activator 105, NF-kB expr up 1.1 and STAT1 blocker -6.
`COc1ccc(C(=O)C(OC(=O)c2ccccc2Cl)c2ccccc2)cc1` (stereo not given) gave STAT3 inh -28, STAT3 activator 118, APP 5'UTR act 26, STAT1 activator 140*, NF-kB expr up 1.5 and STAT1 blocker -44.
Screening CC(C)(C)C(=O)NC(=S)Nc1sc2c(c1C(N)=O)CCC2 returned STAT3 inh -3, STAT3 activator 107, APP 5'UTR act 46, STAT1 activator 146*, NF-kB expr up 2.1 and STAT1 blocker -54.
For CN1CCN(/C=N/c2sc3c(c2C#N)CCCCC3)CC1 the results were STAT3 inh -10, STAT3 activator 110, APP 5'UTR act 95, STAT1 activator 146*, NF-kB expr up 2.7 and STAT1 blocker -50.
Screening CCCCS/C(N)=N/N=C/c1cc(C)ccc1O returned STAT3 inh 1, STAT3 activator 103, APP 5'UTR act 20, STAT1 activator 102, NF-kB expr up 1.6 and STAT1 blocker -2.

Bioassay records (PubChem)
